# Test results: ChEMBL document CHEMBL1156819, “Structure-activity studies of urea, carbamate, and sulfonamide derivatives of acylfulvene” (J Med Chem, 2010)
# The source made the active and inactive calls. The rule behind the calls is not given here.
# What was measured:
# [1] = system: MV522; assay: In-vivo antitumor activity against human MV522 cells assessed as induction of tumor shrinkage in xenograft model at nontoxic dose; format: functional, cell-based
# [2] = Cytotoxicity against human 8392B cells after 48 hrs by trypan blue exclusion assay; format: cell-based
# Procedure, shortened: (§1)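 Human MV522 lung adenocarcinoma (target) and 8392 B-cell lymphoma/leukemia (nontarget) lines. Compounds were made as 1 mg/mL stocks in cell-culture-grade DMSO and diluted in sterile 10% DMSO/PBS just before addition. Cells were exposed continuously for 48 h, and controls received equal DMSO/PBS vehicle. Cell survival was scored at 48 h by trypan blue exclusion.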
# [3] = Cytotoxicity against human MV522 cells after 48 hrs by trypan blue exclusion assay; format: functional, cell-based; details: MV522, 48 h; procedure, shortened: as §1
# [4] = Selectivity index, ratio of IC50 for human 8392B cells to IC50 for human MV522 cells; format: functional
SMILES,Activity [1],IC50 [2],IC50 [3],Ratio IC50 [4]
CC1=C(CCCOC(=O)NCCO)C2=C(C)C3(CC3)[C@@](C)(O)C(=O)C2=C1,Active,,,
CC1=C(CO)C2=C(C)C3(CC3)[C@@](C)(O)C(=O)C2=C1 [IROFULVEN],,76 nM,170 nM,
CC1=C(CNC(=O)NO)C2=C(C)C3(CC3)[C@@](C)(O)C(=O)C2=C1,,9800 nM,190 nM,>51
CC1=C(CCCNS(=O)(=O)NO)C2=C(C)C3(CC3)[C@@](C)(O)C(=O)C2=C1,,250 nM,8 nM,31
CC1=C(CNC(=O)NCCO)C2=C(C)C3(CC3)[C@@](C)(O)C(=O)C2=C1,,> 9000 nM,190 nM,>47
CC1=C(CCCOC(=O)N2CCCCC2)C2=C(C)C3(CC3)[C@@](C)(O)C(=O)C2=C1,,7100 nM,1200 nM,6
CC1=C(CNS(C)(=O)=O)C2=C(C)C3(CC3)[C@@](C)(O)C(=O)C2=C1,,> 9300 nM,,
CC1=C(CCCNS(N)(=O)=O)C2=C(C)C3(CC3)[C@@](C)(O)C(=O)C2=C1,Active,54000 nM,76 nM,710
CC1=C(CCCNC(=O)NCCO)C2=C(C)C3(CC3)[C@@](C)(O)C(=O)C2=C1,,> 2800 nM,< 80 nM,>35
CC1=C(CCCNS(C)(=O)=O)C2=C(C)C3(CC3)[C@@](C)(O)C(=O)C2=C1,Active,42000 nM,280 nM,>150
CC1=C(CCCNC(=O)N2CCC(N3CCCCC3)CC2)C2=C(C)C3(CC3)[C@@](C)(O)C(=O)C2=C1,,9000 nM,,
CC1=C(CCCNS(=O)(=O)c2ccc(C)cc2)C2=C(C)C3(CC3)[C@@](C)(O)C(=O)C2=C1,,,580 nM,
CC1=C(CCCNC(=O)NO)C2=C(C)C3(CC3)[C@@](C)(O)C(=O)C2=C1,,> 9000 nM,,
CC1=C(CCCOC(=O)NCCCl)C2=C(C)C3(CC3)[C@@](C)(O)C(=O)C2=C1,,,57 nM,
CONC(=O)NCC1=C(C)C=C2C(=O)[C@](C)(O)C3(CC3)C(C)=C21,,> 9400 nM,,
CC1=C(CCCOC(=O)N2CCOCC2)C2=C(C)C3(CC3)[C@@](C)(O)C(=O)C2=C1,,62200 nM,,
CC1=C(CNS(N)(=O)=O)C2=C(C)C3(CC3)[C@@](C)(O)C(=O)C2=C1,,> 9300 nM,300 nM,>31
CC1=C(CNC(=O)NCCCl)C2=C(C)C3(CC3)[C@@](C)(O)C(=O)C2=C1,,> 8500 nM,,
